Results reported in paper PMC6571994 (The Journal of General Physiology, 2019).
Entries after “also recorded” stand apart in the source; their conditions may differ. Like-named read-outs stand apart in the source and are kept apart here.

How the values were obtained:
purified iNicSnFR3a [1] = assay: Fluorescence dose–response relations of purified iNicSnFR3a; assay type: biochemical; settings: for sensitivity of iNicSnFR3a and iNicSnFR3b to other α4β2 agonists: unpublished data; for ΔFmax/F0: excitation 485 nm, 3× PBS, 25°C
[2] = tested on: T. sp X513 OpuBC homologue; assay: Isothermal titration calorimetry with purified PBPs; assay type: binding, Thermoanaerobacter sp X513
[3] = tested on: iNicSnFR3a_PM expressed in HeLa cells; assay: Time-resolved fluorescence, iNicSnFR3a_PM in transfected HeLa cells; assay type: cell-based, human; settings: Fig. 5 E; normalized to nicotine (100 µM)
[4] = tested on: iNicSnFR3a_ER expressed in HeLa cells; assay: Time-resolved fluorescence, iNicSnFR3a_ER in transfected HeLa cells; assay type: cell-based, human; settings: Fig. 5 E; normalized to nicotine (100 µM)
[5] = tested on: iNiSnFR3a_Y357A_PM in HeLa cells; settings: concentrations ≤300 µM
[6] = tested on: iNicSnFR3a_ER in human dopaminergic neurons
[7] = tested on: iNicSnFR3 biosensors targeted to the ER; assay type: cell-based
[8] = tested on: _ER constructs in HeLa cells and hippocampal neurons; settings: applied [nicotine] ≤ 5 µM; mean ± SEM, n = 8 cells
iNicSnFR3a = assay: Stopped-flow kinetics of ligand binding to iNicSnFR3a
[9] = tested on: _PM constructs in HeLa cells and hippocampal neurons; settings: applied [nicotine] ≤ 5 µM; mean ± SEM, n = 8 cells
purified iNicSnFR3a [10] = assay: Isothermal titration calorimetry with purified iNicSnFR3a; assay type: binding; settings: PBS, 25°C
Method in brief: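 Calorimetric titration: 100 µM protein in the cell titrated with 1 mM test ligand in PBS at 25°C. Binding isotherm yields equilibrium dissociation constant and stoichiometry (moles ligand per mole protein).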

iNicSnFR1 = settings: read-out: apparent nicotine EC50
[11] = tested on: AAV_iNicSnFR3b_ER in cultured mouse hippocampal neurons
[12] = cited from earlier work
[13] = cited from earlier work; for pKa: no reference printed; for logD7.4: ref Smith et al., 2012
α4β2 nAChRs [14] = settings: cited from earlier work
[15] = tested on: iNicSnFR3a and iNicSnFR3b in HeLa cells and neurons; assay type: cell-based
[16] = tested on: AAV2/1.syn1.iNicSnFR3b_ER in cultured hippocampal neurons; assay: Time-resolved fluorescence, iNicSnFR3b_ER in cultured hippocampal neurons; assay type: cell-based, mouse; settings: compared with nicotine responses and with varenicline responses on the PM
α7 nAChRs = settings: cited from earlier work
α4β2 nAChRs [17] = settings: ref Turner et al., 2011; Marks et al., 2015; Govind et al., 2017; cited from earlier work
[18] = ref Coe et al., 2005, Mihalak et al., 2006

SMILES: c1cncc(OC[C@@H]2CCN2)c1 [A-85380]
- sensitivity of iNicSnFR3a and iNicSnFR3b to other α4β2 agonists (purified iNicSnFR3a [1]): less sensitive

SMILES: CC(=O)OCC[N+](C)(C)C [ACh, acetylcholine]
- binding to the purified protein [2]: bind to this protein
- fluorescence increases [3]: comparable fluorescence increases
- fluorescence increases [4]: only nicotine evoked fluorescence increases

SMILES: C[N+](C)(C)CC(=O)O [betaine]
- binding to the purified protein [2]: bind to this protein

SMILES: C[N+](C)(C)CCO [choline]
- binding to the purified protein [2]: bind to this protein
- EC50 for choline relative to nicotine (purified iNicSnFR3a [1]; Fig. 2 C): more than fourfold greater

SMILES: CN1C(=O)CC[C@H]1c1cccnc1 [cotinine]
- ΔF (purified iNicSnFR3a [1]; Fig. 2 C): near-zero ΔF values

SMILES: O=c1cccc2n1C[C@@H]1CNC[C@H]2C1 [cytisine]
- sensitivity of iNicSnFR3a and iNicSnFR3b to other α4β2 agonists (purified iNicSnFR3a [1]): less sensitive

SMILES: c1cnc2c(c1)O[C@H]1CCN3CC[C@@]1(C2)C3 [dianicline]
- sensitivity of iNicSnFR3a and iNicSnFR3b to other α4β2 agonists (purified iNicSnFR3a [1]): less sensitive

SMILES: CN1CCC[C@H]1c1cccnc1 [nicotine, (—)–Nicotine]
- nicotine-induced ΔF [5]: no detectable nicotine-induced ΔF
- maximum ΔF/F0 [6]: 3–4
- slope [ΔF/F0]/[nicotine] ([6]; [nicotine] ≤ 5 µM, Fig. 6 F inset): 0.087 µM⁻¹
- EC50 ([6]; read-out: [nicotine] giving half-ΔFmax/F0): ~20 µM
- [nicotine] in the ER versus the extracellular value [7]: within twofold; also recorded: less than twofold
- time for nicotine to leave the ER after removal from the extracellular solution [7]: ≤ 10 s
- [ΔF/F0]/[nicotine] [8]: 0.075 ± 0.019 µM⁻¹
- koff-ext (extrapolation to zero [nicotine]) (iNicSnFR3a; 25°C, PBS): 2.0 s⁻¹
- Kd (iNicSnFR3a; read-out: equilibrium-binding constant Kd = koff/kon, stopped-flow): 29 µM
- decrease in EC50 as the pH is increased from 6.0 to 9.0 (purified iNicSnFR3a [1]; Fig. 3 I): ~20 fold
- EC50 for nicotine relative to EC50 for N’MeNic (purified iNicSnFR3a [1]; pH 6.0 to 9.0, Fig. 3 I): 1.25- to 2 fold
- ΔFmax/F0 (purified iNicSnFR3a [1]; pH 7.5): 14.5
- ΔFmax/F0 (purified iNicSnFR3a [1]; pH 9.0): 3.5
- [ΔF/F0]/[nicotine] [9]: 0.063 ± 0.13 µM⁻¹
- fluorescence increases [3]: comparable fluorescence increases
- fluorescence increases [4]: only nicotine evoked fluorescence increases
- Kd (purified iNicSnFR3a [10]): 10 ± 2.5 µM
- EC50 (iNicSnFR1): 250 µM
- diffusion constant [11]: ~1 µm^2/ms
- time scale of complete response ([11]; cell in ROI 3, ∼150 µm from the pipette tip): ~10 s
- time of fluorescence increase ([11]; cell within 10 µm of the pipette tip): < 1 s
- half-time of metabolism ([12]; in humans, ref Benowitz et al., 1991): ~20 min
- peak [nicotine] in the plasma and brain of a smoker ([12]; ref Benowitz et al., 1991, Rollema et al., 2010): ~1 µM
- pKa [13]: 7.5–8
- pKa ([13]; listed as Nicotine): 7.5–8.1
- logD7.4 [13]: −0.04

SMILES: c1cnc2cc3c(cc2n1)[C@@H]1CNC[C@H]3C1 [varenicline]
- agonist type (α4β2 nAChRs [14]; no reference printed): partial agonist
- potency relative to ACh (α4β2 nAChRs [14]; [18]): more potent than ACh
- EC50 [15]: 1 to 4 µM
- growth and decay phases of the ER varenicline-induced fluorescence [16]: clearly slower
- time for varenicline to leave the ER after leaving the external solution ([7]; clinically relevant sub-µM concentrations): at most 60 s
- agonist type (α7 nAChRs; no reference printed): full agonist
- potency relative to ACh (α7 nAChRs; [18]): more potent than ACh
- inferred Kd relative to nicotine (iNicSnFR3a; stopped-flow): approximately threefold less
- agonist character for iNicSnFR3 fluorescence (purified iNicSnFR3a [1]): highly potent full agonist
- varenicline EC50 relative to nicotine (purified iNicSnFR3a [1]; purified iNicSnFR3a): approximately sixfold less
- Kd (purified iNicSnFR3a [10]): 3.5 µM
- effect of exposure on α4β2 nAChRs (α4β2 nAChRs [17]): up-regulates
- half-life ([12]; human plasma, ref Faessel et al., 2006): ~24 h
- pKa [13]: 9.5–10
- logD7.4 [13]: −1.27
